Experimental data gathered from unrelated publications.
Compare with care: the assays were run in different laboratories.

| SMILES | test system | setting | half-life [h] |
| --- | --- | --- | --- |
| CCCC[C@@H](NC(=O)[C@@H](Cc1cn(C(=O)OC)c2ccccc12)NC(=O)[C@H](CC(C)(C)C)NC(=O)N1[C@H](C)CCC[C@@H]1C)C(=O)O | male CD-1 mouse, plasma | intravenous, 3 mg/kg | 0.68 |
| Cc1[nH]c(C)c(S(=O)(=O)Nc2ccc(C(F)(F)F)c(Cl)c2)c1C(=O)N1CCC(F)(F)C1 | male CD-1 mouse, brain | intraperitoneal, 40 mg/kg | 3.65 |
| Cc1ncsc1-c1ccc([C@H](CC(=O)N2CC3(C2)CN(c2ccc(C#Cc4ccc(C(=O)N5CCC(n6cc(-c7ccc8c(c7)CCN8C(=O)Cc7cccc(OC(F)(F)F)c7)c7c(N)ncnc76)CC5)cc4)cn2)C3)NC(=O)[C@@H]2C[C@@H](O)CN2C(=O)[C@@H](NC(=O)C2(F)CC2)C(C)(C)C)cc1 | male C57BL/6 mouse, plasma | intravenous, 1 mg/kg | 5.9 |
| NCc1ccc(-c2nn(Cc3ccccc3)c3ccccc23)o1 | male CD-1 mouse, plasma | intraperitoneal, 30 mg/kg | 2.33 |
| Cc1ccc2c(c1)C(=O)[C@]1(O)CCN(c3ccc4nc(C)ccc4c3)C1=N2.Cl | mouse, brain | subcutaneous, 5 mg/kg | 10.5 |
| COC1=CC(c2ccc[nH]2)=N/C1=C\c1cc(Cc2ccc(OC(F)(F)F)cc2)c(C)[nH]1.Cl | male CD-1 mouse, liver | oral, 40 mg/kg, single dose | 58.3 |
| Cc1ccc(N(c2ccc(NC(=O)CN(C)c3ccccc3N3CCCC3=O)cc2)C(C)C)cc1 | male CD-1 mouse, plasma | oral, 20 mg/kg | 1.48 |
| COc1cc(C2C3=C(COC3=O)N(CCO)c3cc4c(cc32)CCC4)cc(OC)c1OC (stereo not drawn) | female C57BL/6 mouse, plasma | intraperitoneal, 50 mg/kg | 5.2 |
| Cc1cc(-c2ccnc3[nH]cc(F)c23)cc(F)c1[C@@]1(O)[C@H](C)CN(C(=O)CN)C[C@@H]1C | male CD-1 mouse, plasma | oral, 3 mg/kg | 8.5 |
| CSC1O[C@@H]([C@H](NC(=O)[C@H]2NC[C@@H]3C[C@H](CC(C)C)CCO[C@H]32)[C@H](C)Cl)C(O)[C@@H](O)[C@H]1O (stereo partly drawn) | mouse, plasma | intravenous, 3 mg/kg, single dose | 2.05 |
| NCc1ccc(-c2nn(Cc3ccncc3)c3ccccc23)o1 | male CD-1 mouse, plasma | intraperitoneal, 30 mg/kg | 5.69 |
| Cc1ncsc1-c1ccc([C@H](C)NC(=O)[C@@H]2C[C@@H](O)CN2C(=O)[C@@H](NC(=O)CCCCCCCCC(=O)N2CCC(n3cc(-c4ccc5c(c4)CCN5C(=O)Cc4cccc(OC(F)(F)F)c4)c4c(N)ncnc43)CC2)C(C)(C)C)cc1 | male C57BL/6 mouse, plasma | intravenous, 1 mg/kg | 3.1 |
| OCc1ccc(-c2nn(Cc3ccccc3)c3ccccc23)o1 | male CD-1 mouse, plasma | oral, 10 mg/kg | 1.86 |
| CC(C)(C)c1sc2ncnc(Oc3c(F)cccc3OC(F)(F)F)c2c1-c1ccc(Cl)cc1 | mouse, plasma | intravenous, 1 mg/kg | 2.49 |
| O=C1CCC(N2Cc3cc(C4CCN(Cc5ccccc5)CC4)ccc3C2=O)C(=O)N1 (stereo not drawn) | male CD-1 mouse, plasma | oral, 3 mg/kg | 1.28 |
| Cc1cc(-c2ccnc3[nH]cc(F)c23)cc(F)c1[C@@]1(O)[C@H](C)CN(C2CCS(=O)(=O)CC2)C[C@@H]1C | male CD-1 mouse, plasma | oral, 3 mg/kg | 2.5 |
| COc1ccc(C[C@H](NC(=O)[C@H](C)NC(=O)CN2CCOCC2)C(=O)N[C@@H](Cc2ccccc2)C(=O)C2(C)CO2)cc1 (stereo in doubt) | mouse, plasma | oral, 20 mg/kg, single dose | 0.7 |
| CCOC(=O)c1c(NC(=O)CNC(C)C)sc2c1CCCCC2 | male mouse, plasma | intraperitoneal, 5 mg/kg, single dose | 1.47 |
| Cl.Fc1ccc(Oc2ccc(Nc3ccc4ncc(OCC5CCNCC5)nc4c3)cc2)cc1 | SCID mouse, plasma | intraperitoneal, 50 mg/kg | > 40 |
| CN(C)C(=O)c1cc2cnc(Nc3ccc(-c4ccc5c(=O)cc(N6CCOCC6)oc5c4)cc3)nc2n1C1CCCC1.Cl | BALB/c mouse, plasma | intravenous, 2 mg/kg | 2.8 |
| COC1=CC(c2ccc[nH]2)=N/C1=C\c1[nH]c(Cc2ccc(OC(F)(F)F)cc2)cc1Cc1ccc(OC(F)(F)F)cc1 | male CD-1 mouse, liver | oral, 40 mg/kg, single dose | 7.62 |
| CC1(CNc2nc(-c3cccs3)nc(Cl)c2-c2c(F)cc(N)cc2F)COC1 | mouse, plasma | intraperitoneal, 2.5 mg/kg | 1.51 |
| COCC(=O)N1CCc2[nH]c3c(Cl)c(Cl)ccc3c2[C@@H]1C | C57BL/6 mouse, blood | oral, 20 mg/kg | 4.82 |
| Cc1ccc(OCC(=O)N[C@@H](Cc2c[nH]c3ccccc23)C(=O)OC(C)C)cc1 | male Sprague-Dawley mouse, plasma | intravenous, 10 mg/kg | 2.2 |
